How the values were obtained:
[1] = target: Tyrosine-protein kinase JAK2 (Homo sapiens, UniProt O60674, V617F); assay: Inhibition of JAK2 V617F mutant in human SET2 cells; assay type: cell-based
Outline: (§1)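 Cell proliferation assay. IC50 is the concentration that inhibits proliferation by 50%, taken from dose–response curves. Mean ± SEM of at least three independent experiments.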

[2] = target: Tyrosine-protein kinase JAK2 (Mus musculus, UniProt Q62120, V617F); assay: Inhibition of JAK2 V617F mutant in mouse BaF3 cells; assay type: cell-based; outline: as §1
[3] = target: T1, Receptor-type tyrosine-protein kinase FLT3 (Homo sapiens, UniProt P36888); assay: Inhibition of FLT3 in human MOLM-13 cells; assay type: cell-based; outline: as §1
T1 sequence (P36888 whole entry): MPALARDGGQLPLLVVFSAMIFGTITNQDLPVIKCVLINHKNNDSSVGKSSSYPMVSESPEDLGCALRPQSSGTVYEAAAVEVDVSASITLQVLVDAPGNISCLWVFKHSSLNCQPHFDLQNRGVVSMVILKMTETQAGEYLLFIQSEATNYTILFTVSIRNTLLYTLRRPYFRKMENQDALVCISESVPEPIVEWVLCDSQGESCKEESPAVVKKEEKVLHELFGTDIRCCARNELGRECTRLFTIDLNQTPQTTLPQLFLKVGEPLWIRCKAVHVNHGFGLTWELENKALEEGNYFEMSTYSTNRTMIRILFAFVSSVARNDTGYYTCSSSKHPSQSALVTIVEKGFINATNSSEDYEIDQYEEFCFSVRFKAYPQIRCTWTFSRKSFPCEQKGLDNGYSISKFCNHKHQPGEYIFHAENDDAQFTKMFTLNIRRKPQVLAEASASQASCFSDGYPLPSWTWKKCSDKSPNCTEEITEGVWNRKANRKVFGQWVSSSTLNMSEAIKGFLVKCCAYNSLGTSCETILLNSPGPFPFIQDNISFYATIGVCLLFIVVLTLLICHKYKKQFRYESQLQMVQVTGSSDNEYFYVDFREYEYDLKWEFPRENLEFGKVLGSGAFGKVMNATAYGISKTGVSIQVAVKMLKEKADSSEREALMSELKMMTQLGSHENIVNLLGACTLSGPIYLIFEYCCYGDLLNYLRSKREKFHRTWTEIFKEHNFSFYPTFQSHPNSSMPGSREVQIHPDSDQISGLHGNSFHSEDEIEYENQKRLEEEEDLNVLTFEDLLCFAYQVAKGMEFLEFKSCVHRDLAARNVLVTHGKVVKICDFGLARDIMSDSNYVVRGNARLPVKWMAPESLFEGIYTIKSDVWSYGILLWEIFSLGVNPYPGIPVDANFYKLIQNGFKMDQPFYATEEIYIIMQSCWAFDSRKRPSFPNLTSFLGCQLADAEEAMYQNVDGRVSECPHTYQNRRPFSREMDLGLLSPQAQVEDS

[4] = Metabolic stability in human liver microsomes assessed as half life; assay type: ADME, Microsome
[5] = target: T2, Tyrosine-protein kinase JAK2 (Homo sapiens, UniProt O60674); assay: Inhibition of human JAK2 JH1 expressed in baculovirus infected Sf9 cells assessed as residual activity at 100 nM relative to control
[6] = target: Tyrosine-protein kinase JAK1 (Homo sapiens, UniProt P23458); assay: Inhibition of JAK1 (unknown origin) in presence of Mg/ATP mixture by [gamma p33]-ATP based radiometric assay
Outline: (§2)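 IC50 values determined by Eurofins Discovery.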

[7] = target: T2, Tyrosine-protein kinase JAK2; assay: Inhibition of JAK2 (unknown origin) in presence of Mg/ATP mixture by [gamma p33]-ATP based radiometric assay; outline: as §2
[8] = target: T3, Tyrosine-protein kinase JAK3 (Homo sapiens, UniProt P52333); assay: Inhibition of JAK3 (unknown origin) in presence of Mg/ATP mixture by [gamma p33]-ATP based radiometric assay
T3 sequence (P52333 whole entry): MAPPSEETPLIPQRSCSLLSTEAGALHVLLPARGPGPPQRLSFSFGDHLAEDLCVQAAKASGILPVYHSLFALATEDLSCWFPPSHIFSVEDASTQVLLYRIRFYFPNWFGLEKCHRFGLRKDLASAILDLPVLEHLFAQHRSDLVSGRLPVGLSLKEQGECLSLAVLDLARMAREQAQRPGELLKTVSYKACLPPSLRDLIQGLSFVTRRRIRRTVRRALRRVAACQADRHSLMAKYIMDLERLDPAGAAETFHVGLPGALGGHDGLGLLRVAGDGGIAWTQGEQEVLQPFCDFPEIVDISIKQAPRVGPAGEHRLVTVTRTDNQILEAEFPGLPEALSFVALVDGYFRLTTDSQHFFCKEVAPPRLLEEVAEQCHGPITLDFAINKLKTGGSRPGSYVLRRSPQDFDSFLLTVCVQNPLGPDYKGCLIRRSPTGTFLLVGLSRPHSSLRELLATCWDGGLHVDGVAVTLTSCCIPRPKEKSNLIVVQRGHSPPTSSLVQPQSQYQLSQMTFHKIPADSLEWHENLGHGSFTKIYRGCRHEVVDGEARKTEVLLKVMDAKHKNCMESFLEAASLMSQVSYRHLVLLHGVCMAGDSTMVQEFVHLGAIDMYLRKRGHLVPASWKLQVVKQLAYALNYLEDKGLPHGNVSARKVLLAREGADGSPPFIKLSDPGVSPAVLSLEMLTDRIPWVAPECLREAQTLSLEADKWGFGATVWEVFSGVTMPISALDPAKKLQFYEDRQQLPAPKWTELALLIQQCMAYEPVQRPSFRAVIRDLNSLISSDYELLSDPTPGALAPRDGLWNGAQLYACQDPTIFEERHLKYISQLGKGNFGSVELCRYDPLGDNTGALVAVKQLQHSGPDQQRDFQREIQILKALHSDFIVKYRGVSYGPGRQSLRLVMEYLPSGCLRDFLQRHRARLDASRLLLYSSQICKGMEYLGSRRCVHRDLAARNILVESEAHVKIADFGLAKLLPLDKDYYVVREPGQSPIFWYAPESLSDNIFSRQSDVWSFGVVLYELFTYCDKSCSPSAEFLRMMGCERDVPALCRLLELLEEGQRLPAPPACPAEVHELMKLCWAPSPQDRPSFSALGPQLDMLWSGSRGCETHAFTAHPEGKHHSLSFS

[9] = target: Non-receptor tyrosine-protein kinase TYK2 (Homo sapiens, UniProt P29597); assay: Inhibition of TYK2 (unknown origin) in presence of Mg/ATP mixture by [gamma p33]-ATP based radiometric assay
[10] = target: T1, Receptor-type tyrosine-protein kinase FLT3; assay: Inhibition of FLT3 (unknown origin) in presence of Mg/ATP mixture by [gamma p33]-ATP based radiometric assay; outline: as §2
[11] = Selectivity ratio of IC50 for JAK3 (unknown origin) to IC50 for JAK2 (unknown origin)
[12] = Selectivity ratio of IC50 for TYK2 (unknown origin) to IC50 for JAK2 (unknown origin)
[13] = Selectivity ratio of IC50 for FLT3 (unknown origin) to IC50 for JAK2 (unknown origin)
[14] = Cmax in Sprague-Dawley rat at 5 mg/kg, po measured upto 24 hrs by LC-MS/MS analysis; assay type: ADME, organism-based; set-up: dose 5 mg/kg, time < 24 hrs, route po; conditions: Sprague-Dawley, in vivo, read-out: Cmax
Outline: (§3)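 Sprague–Dawley rats, n = 5, dosed at 5 mg/kg as a solution in 2% ethanol and 1% Tween 80, pH 5.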

[15] = Tmax in Sprague-Dawley rat at 5 mg/kg, po measured upto 24 hrs by LC-MS/MS analysis; assay type: ADME, organism-based; conditions: Sprague-Dawley, in vivo, read-out: Tmax
Outline: (§4)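 Sprague–Dawley rats, n = 5 per group, dosed at 5 mg/kg as a solution in 2% ethanol and 1% Tween 80, pH 5.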

[16] = Half life in Sprague-Dawley rat at 5 mg/kg, po measured upto 24 hrs by LC-MS/MS analysis; assay type: ADME, organism-based; conditions: Sprague-Dawley, in vivo; outline: as §3
[17] = Clearance in Sprague-Dawley rat at 5 mg/kg, po measured upto 24 hrs by LC-MS/MS analysis; assay type: ADME, organism-based; conditions: in vivo; outline: as §3
[18] = AUC(0 to t) in Sprague-Dawley rat at 5 mg/kg, po measured upto 24 hrs by LC-MS/MS analysis; assay type: ADME, organism-based; set-up: time < 24 hrs, dose 5 mg/kg, route po; conditions: in vivo; outline: as §3
[19] = Oral bioavailability in Sprague-Dawley rat at 5 mg/kg measured upto 24 hrs by LC-MS/MS analysis; assay type: ADME, organism-based; conditions: in vivo; outline: as §4

Tyrosine-protein kinase JAK2 (Mus musculus, UniProt Q62120, V617F), sequence (Q62120 as listed by the source V617F): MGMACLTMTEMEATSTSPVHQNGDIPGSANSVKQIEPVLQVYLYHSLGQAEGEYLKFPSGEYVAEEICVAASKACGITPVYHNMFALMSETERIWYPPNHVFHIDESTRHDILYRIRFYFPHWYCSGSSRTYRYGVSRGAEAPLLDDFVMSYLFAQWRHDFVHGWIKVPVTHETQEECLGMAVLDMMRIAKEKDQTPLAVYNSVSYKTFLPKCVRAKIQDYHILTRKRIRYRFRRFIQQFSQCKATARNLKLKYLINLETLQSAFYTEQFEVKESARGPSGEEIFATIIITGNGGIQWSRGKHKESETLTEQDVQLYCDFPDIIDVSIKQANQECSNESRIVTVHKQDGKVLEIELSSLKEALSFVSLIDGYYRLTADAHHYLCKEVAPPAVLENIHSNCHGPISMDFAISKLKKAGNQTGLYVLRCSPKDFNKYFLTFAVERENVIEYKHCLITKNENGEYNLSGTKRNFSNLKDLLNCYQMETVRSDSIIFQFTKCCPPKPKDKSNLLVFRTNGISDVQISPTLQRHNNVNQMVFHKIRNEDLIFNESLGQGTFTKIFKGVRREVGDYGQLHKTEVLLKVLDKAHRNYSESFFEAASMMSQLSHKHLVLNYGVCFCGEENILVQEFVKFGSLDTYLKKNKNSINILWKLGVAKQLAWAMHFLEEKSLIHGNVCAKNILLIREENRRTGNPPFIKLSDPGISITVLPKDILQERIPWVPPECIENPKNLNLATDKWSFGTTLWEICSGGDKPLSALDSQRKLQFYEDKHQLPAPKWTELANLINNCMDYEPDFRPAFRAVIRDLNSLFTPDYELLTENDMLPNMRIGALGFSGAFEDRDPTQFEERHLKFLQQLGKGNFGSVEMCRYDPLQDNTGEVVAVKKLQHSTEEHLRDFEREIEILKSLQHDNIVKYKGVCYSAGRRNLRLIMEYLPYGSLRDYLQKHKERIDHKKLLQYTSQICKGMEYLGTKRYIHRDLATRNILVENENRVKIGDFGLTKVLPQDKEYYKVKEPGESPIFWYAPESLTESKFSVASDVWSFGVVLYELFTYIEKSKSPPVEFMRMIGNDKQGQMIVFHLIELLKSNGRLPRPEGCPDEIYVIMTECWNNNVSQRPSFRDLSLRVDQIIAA
Tyrosine-protein kinase JAK1, sequence (P23458 whole entry): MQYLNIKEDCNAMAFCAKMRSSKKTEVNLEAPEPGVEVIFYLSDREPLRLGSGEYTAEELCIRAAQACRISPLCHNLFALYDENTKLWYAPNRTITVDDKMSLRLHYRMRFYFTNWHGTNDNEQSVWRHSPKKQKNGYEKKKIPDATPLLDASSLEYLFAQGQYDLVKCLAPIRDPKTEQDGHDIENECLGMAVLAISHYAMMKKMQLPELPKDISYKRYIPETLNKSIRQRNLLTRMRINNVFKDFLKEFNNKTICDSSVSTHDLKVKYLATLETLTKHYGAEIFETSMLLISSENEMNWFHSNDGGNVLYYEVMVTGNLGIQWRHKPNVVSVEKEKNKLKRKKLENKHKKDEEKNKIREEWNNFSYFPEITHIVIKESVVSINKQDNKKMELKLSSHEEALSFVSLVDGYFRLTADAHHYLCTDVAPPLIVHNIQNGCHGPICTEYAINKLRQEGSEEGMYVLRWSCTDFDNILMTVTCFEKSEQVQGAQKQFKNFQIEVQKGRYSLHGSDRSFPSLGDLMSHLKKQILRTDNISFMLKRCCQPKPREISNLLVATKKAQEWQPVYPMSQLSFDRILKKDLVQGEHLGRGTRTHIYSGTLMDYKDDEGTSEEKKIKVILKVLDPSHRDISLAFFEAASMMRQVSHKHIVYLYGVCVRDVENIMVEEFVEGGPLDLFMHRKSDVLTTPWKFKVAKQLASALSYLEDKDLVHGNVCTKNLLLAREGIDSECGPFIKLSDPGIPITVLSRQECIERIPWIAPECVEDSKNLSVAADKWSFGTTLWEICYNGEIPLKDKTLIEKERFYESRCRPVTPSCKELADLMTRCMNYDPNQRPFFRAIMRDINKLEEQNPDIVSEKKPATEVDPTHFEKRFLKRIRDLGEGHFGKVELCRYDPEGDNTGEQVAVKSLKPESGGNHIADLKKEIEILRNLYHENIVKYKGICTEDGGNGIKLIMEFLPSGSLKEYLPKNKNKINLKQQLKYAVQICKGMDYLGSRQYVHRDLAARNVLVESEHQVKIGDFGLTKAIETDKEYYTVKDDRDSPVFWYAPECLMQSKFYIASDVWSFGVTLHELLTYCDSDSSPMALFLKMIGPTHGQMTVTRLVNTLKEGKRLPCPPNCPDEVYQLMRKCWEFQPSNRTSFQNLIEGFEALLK
Non-receptor tyrosine-protein kinase TYK2, sequence (P29597 whole entry): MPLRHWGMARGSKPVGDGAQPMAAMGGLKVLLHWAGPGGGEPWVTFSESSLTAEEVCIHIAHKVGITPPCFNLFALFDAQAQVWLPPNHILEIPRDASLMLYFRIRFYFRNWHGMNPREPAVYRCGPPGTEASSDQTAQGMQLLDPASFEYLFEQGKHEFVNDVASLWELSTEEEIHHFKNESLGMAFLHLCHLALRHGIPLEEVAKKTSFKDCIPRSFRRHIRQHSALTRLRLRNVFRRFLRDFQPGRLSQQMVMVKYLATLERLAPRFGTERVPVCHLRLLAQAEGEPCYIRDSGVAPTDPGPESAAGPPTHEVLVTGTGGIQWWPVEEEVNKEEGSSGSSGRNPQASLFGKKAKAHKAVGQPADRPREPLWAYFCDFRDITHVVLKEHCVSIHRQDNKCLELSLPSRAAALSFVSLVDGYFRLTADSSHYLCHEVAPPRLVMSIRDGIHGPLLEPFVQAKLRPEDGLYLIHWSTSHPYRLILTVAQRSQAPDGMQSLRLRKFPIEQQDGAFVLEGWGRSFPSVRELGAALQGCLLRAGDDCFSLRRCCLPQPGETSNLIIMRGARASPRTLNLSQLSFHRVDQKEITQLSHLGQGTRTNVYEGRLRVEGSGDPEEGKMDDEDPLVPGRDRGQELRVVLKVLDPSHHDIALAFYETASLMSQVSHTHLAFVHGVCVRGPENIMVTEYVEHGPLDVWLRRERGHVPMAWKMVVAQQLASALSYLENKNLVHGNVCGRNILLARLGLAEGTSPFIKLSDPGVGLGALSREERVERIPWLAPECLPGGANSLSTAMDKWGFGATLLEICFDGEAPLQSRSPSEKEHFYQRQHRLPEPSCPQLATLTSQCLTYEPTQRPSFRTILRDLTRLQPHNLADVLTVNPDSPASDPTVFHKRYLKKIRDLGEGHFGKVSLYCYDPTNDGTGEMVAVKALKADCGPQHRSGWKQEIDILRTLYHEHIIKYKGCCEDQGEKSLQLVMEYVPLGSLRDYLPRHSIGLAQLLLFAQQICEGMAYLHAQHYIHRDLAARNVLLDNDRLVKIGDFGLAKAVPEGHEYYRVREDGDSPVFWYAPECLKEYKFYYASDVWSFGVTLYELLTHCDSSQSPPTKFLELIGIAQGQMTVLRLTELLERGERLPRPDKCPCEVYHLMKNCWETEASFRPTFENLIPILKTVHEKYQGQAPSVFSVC
Tyrosine-protein kinase JAK2 (Homo sapiens, UniProt O60674, V617F), sequence (O60674 whole entry V617F): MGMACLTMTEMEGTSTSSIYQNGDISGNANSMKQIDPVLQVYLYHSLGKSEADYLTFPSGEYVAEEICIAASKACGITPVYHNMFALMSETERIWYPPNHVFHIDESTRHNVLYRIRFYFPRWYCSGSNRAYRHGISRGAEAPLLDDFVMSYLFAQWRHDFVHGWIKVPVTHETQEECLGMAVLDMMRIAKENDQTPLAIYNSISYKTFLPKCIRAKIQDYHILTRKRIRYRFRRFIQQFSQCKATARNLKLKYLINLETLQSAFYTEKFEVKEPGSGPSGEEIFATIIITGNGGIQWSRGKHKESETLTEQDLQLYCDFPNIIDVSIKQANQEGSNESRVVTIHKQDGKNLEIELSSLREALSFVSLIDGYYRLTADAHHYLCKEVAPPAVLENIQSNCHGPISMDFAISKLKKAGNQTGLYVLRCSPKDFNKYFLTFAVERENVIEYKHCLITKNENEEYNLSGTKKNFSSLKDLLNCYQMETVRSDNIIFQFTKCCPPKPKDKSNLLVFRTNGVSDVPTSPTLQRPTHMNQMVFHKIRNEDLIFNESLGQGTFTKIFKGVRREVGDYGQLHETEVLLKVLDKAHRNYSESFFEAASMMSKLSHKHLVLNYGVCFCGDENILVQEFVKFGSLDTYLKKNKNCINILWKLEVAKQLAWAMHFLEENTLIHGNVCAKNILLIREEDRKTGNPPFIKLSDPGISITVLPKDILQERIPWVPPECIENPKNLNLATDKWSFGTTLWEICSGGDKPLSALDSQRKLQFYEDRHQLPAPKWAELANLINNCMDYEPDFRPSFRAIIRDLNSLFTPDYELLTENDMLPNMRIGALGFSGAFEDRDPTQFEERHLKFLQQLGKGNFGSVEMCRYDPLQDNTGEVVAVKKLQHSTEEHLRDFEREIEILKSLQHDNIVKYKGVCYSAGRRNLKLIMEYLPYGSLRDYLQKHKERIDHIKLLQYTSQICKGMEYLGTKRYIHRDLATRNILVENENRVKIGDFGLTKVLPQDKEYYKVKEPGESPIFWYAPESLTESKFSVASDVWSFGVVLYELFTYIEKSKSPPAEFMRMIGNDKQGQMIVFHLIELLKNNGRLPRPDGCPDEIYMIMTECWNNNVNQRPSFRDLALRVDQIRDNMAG
T2 sequence (O60674 whole entry): as the sequence (O60674 whole entry V617F) above, with F617V counted along it

| SMILES | IC50 [1] [nM] | IC50 [2] [nM] | IC50 [3] [nM] | half-life [4] [h] | Activity [5] [%] | IC50 [6] [nM] | IC50 [7] [nM] | IC50 [8] [nM] | IC50 [9] [nM] | IC50 [10] [nM] | Ratio IC50 [11] | Ratio IC50 [12] | Ratio IC50 [13] | Cmax [14] [ng/mL] | Tmax [15] [h] | half-life [16] [h] | CL [17] [mL/min/kg] | AUCt [18] [ng·h/mL] | bioavailability [19] [%] |
| --- | --- | --- | --- | --- | --- | --- | --- | --- | --- | --- | --- | --- | --- | --- | --- | --- | --- | --- | --- |
| C=CS(=O)(=O)NCCc1ccc(Nc2ncc(C)c(-c3cnn(C(C)C)c3)n2)cc1 | 761 | 169 | 1800 | 1.48 | 30 |  |  |  |  |  |  |  |  |  |  |  |  |  |  |
| Cc1cnc(Nc2ccc(CNC(=O)CCCl)cc2)nc1-c1cnn(C(C)C)c1 | 985 | 385 | 5560 | 0.742 | 45 |  |  |  |  |  |  |  |  |  |  |  |  |  |  |
| Cc1cnc(Nc2ccc(CNC(=O)/C=C/CN(C)C)cc2)nc1-c1cnn(C(C)C)c1 | 880 | 265 | 826 | 1.09 | 35 |  |  |  |  |  |  |  |  |  |  |  |  |  |  |
| Cc1cnc(Nc2ccc(CCNC(=O)CCl)cc2)nc1-c1cnn(C(C)C)c1 | 1550 | 372 | 1680 | 0.493 | 48 |  |  |  |  |  |  |  |  |  |  |  |  |  |  |
| Cc1cnc(Nc2ccc(CCNC(=O)/C=C/CN(C)C)cc2)nc1-c1cnn(C(C)C)c1 | 2190 | 1140 | > 10000 | 0.902 | 64 |  |  |  |  |  |  |  |  |  |  |  |  |  |  |
| Cc1cnc(Nc2ccc(CCNC(=O)CCCl)cc2)nc1-c1cnn(C(C)C)c1 | 5620 | 2200 | > 10000 | 0.672 | 67 |  |  |  |  |  |  |  |  |  |  |  |  |  |  |
| Cc1cnc(Nc2ccc(CNC(=O)CCCN(C)C)cc2)nc1-c1cnn(C(C)C)c1 | 1960 | 870 | 5840 | 1.27 | 55 |  |  |  |  |  |  |  |  |  |  |  |  |  |  |
| Cc1cnc(Nc2ccc(CCNC(=O)CCCN(C)C)cc2)nc1-c1cnn(C(C)C)c1 | 5230 | 3310 | > 10000 | 1 | 77 |  |  |  |  |  |  |  |  |  |  |  |  |  |  |
| Cc1cnc(Nc2ccc(CNC(=O)/C=C/C(=O)c3ccccc3)cc2)nc1-c1cnn(C(C)C)c1 | 563 | 87.5 | 756 | 0.913 | 5 | 43 | 7 | 54 | 43 | 108 | 7.7 | 6.1 | 15.4 |  |  |  |  |  |  |

These reach a lower IC50 [1]. Values come first.

| IC50 [1] [nM] | IC50 [2] [nM] | IC50 [3] [nM] | half-life [4] [h] | Activity [5] [%] | IC50 [6] [nM] | IC50 [7] [nM] | IC50 [8] [nM] | IC50 [9] [nM] | IC50 [10] [nM] | Ratio IC50 [11] | Ratio IC50 [12] | Ratio IC50 [13] | Cmax [14] [ng/mL] | Tmax [15] [h] | half-life [16] [h] | CL [17] [mL/min/kg] | AUCt [18] [ng·h/mL] | bioavailability [19] [%] | SMILES |
| --- | --- | --- | --- | --- | --- | --- | --- | --- | --- | --- | --- | --- | --- | --- | --- | --- | --- | --- | --- |
| 279 | 178 | 882 | 0.57 | 34 |  |  |  |  |  |  |  |  |  |  |  |  |  |  | Cc1cnc(Nc2ccc(CCNC(=O)/C=C/C(=O)c3ccccc3)cc2)nc1-c1cnn(C(C)C)c1 |
| 205 | 72 | 1280 | > 2 | 9 | 87 | 4 | 156 | 62 | 311 | 39 | 15.5 | 77.7 |  |  |  |  |  |  | Cc1cnc(Nc2ccc(CNC(=O)C3CC3)cc2)nc1-c1cnn(C(C)C)c1 |
| 108 | 101 | 885 | > 2 | 10 |  |  |  |  |  |  |  |  |  |  |  |  |  |  | CCCS(=O)(=O)NCc1ccc(Nc2ncc(C)c(-c3cnn(C(C)C)c3)n2)cc1 |
| 212 | 69.2 | 1510 | > 2 | 0 | 142 | 6 | 287 | 192 | 412 | 47.8 | 32 | 68.7 | 77.8 | 1 | 6.3 | 340 | 1556.8 | 35.7 | CCS(=O)(=O)NCc1ccc(Nc2ncc(C)c(-c3cnn(C(C)C)c3)n2)cc1 |
| 150 | 98.1 | 961 | 0.72 | 6 | 73 | 3 | 166 | 33 | 206 | 55.3 | 10 | 68.7 |  |  |  |  |  |  | Cc1cnc(Nc2ccc(CNC(=O)CCl)cc2)nc1-c1cnn(C(C)C)c1 |
| 421 | 182 | 1670 | 1.64 | 15 |  |  |  |  |  |  |  |  |  |  |  |  |  |  | CCCCS(=O)(=O)NCc1ccc(Nc2ncc(C)c(-c3cnn(C(C)C)c3)n2)cc1 |
| 245 | 129 | 1760 | 1.79 | 13 | 106 | 8 | 208 | 77 | 320 | 41.6 | 9.6 | 40 |  |  |  |  |  |  | C=CC(=O)NCc1ccc(Nc2ncc(C)c(-c3cnn(C(C)C)c3)n2)cc1 |
